ChEMBL document CHEMBL1158491, “Inhibitors of the hepatitis C virus NS3 protease with basic amine functionality at the P3-amino acid N-terminus: discovery and optimization of a new series of P2-P4 macrocycles” (J Med Chem, 2009)

Tests used:
Hepatitis C virus [1] = test: Inhibition of HCV 1b NS3 protease by time-resolved fluorescence assay; set-up: species or system Hepatitis C virus subtype 1b
Procedure, shortened: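 Recombinant genotype 1b NS3 protease measured by time-resolved fluorescence assay; Ki determined.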

Hepatitis C virus [2] = test: Antiviral activity against HCV 1b infected in human HuH7 cells by replicon assay in presence of 10% fetal bovine serum; assay type: functional, organism-based, Hepacivirus hominis; conditions: genotype 1b, Huh-7
Procedure, shortened: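 Subgenomic genotype 1b HCV RNA replicon in HUH-7 cells, modified Bartenschlager procedure, run with 10% fetal bovine serum. Read-out is cellular HCV RNA, confirmed in a separate assay using an anti-NS3 monoclonal antibody; EC50 derived.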

[3] = AUC (0 to 4 hrs) in Sprague-Dawley rat at 5 mg/kg, po; assay type: ADME, organism-based; set-up: time < 4 hr, dose 5 mg/kg, route oral; conditions: plasma
Procedure, shortened: (§1)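 Oral dosing in male Sprague-Dawley rats, PEG400 vehicle; plasma exposure as AUC 0–4 h; liver tissue concentration taken at the 4 h time point. Doses of 3–4 mg/kg were normalized to 5 mg/kg by linear adjustment.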

[4] = AUC (0 to 4 hrs) in Sprague-Dawley rat at 4 mg/kg, po; assay type: ADME, organism-based; set-up: time < 4 hr, dose 4 mg/kg, route oral; conditions: plasma; procedure, shortened: as §1
[5] = Drug level in Sprague-Dawley rat liver at 5 mg/kg, po after 4 hrs; assay type: ADME, organism-based; set-up: dose 5 mg/kg, route oral; conditions: read-out: Drug uptake; procedure, shortened: as §1
[6] = Drug level in Sprague-Dawley rat liver at 4 mg/kg, po after 4 hrs; assay type: ADME, organism-based; set-up: dose 4 mg/kg, route oral; conditions: read-out: Drug uptake; procedure, shortened: as §1
Hepatitis C virus [7] = test: Antiviral activity against HCV 1b infected in human HuH7 cells by replicon assay in presence of 50% normal human plasma; assay type: functional, organism-based, Hepacivirus hominis; conditions: genotype 1b, Huh-7, Plasma
Procedure, shortened: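 Genotype 1b subgenomic replicon in HUH-7 cells run under high-serum conditions (50% normal human serum). Read-out is cellular HCV RNA; EC50 reported.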

Homo sapiens = organism: Homo sapiens; test: Fraction unbound in human plasma

Compound	Ki (Hepatitis C virus [1])	EC50 (Hepatitis C virus [2])	AUC(0-t) at 4 h [3]	AUC(0-t) at 4 h [4]	concentration at 4 h [5]	concentration at 4 h [6]	EC50 (Hepatitis C virus [7])	fraction unbound (Homo sapiens)
C=C[C@@H]1C[C@]1(NC(=O)[C@@H]1C[C@@H]2CN1C(=O)[C@H](C1CCCCC1)N(C)[C@H](C)CCCCCCc1cccc3c1CN(C3)C(=O)O2)C(=O)NS(=O)(=O)C1CC1	0.35 nM	3 nM	< 0.1 µM·h	< 0.1 µM·h	560 nM	560 nM		
C=C[C@@H]1C[C@]1(NC(=O)[C@@H]1C[C@@H]2CN1C(=O)[C@H](C1CCCC1)N[C@H](C)CCCC/C=C/c1cccc3c1CN(C3)C(=O)O2)C(=O)NS(=O)(=O)C1CC1	0.29 nM	0.5 nM	< 0.1 µM·h		260 nM			
C=C[C@@H]1C[C@]1(NC(=O)[C@@H]1C[C@@H]2CN1C(=O)[C@H](C1CCCC1)N[C@H](C)CCCCCCc1cccc3c1CN(C3)C(=O)O2)C(=O)NS(=O)(=O)C1CC1	0.1 nM	0.7 nM		< 0.1 µM·h		< 100 nM		
C=C[C@@H]1C[C@]1(NC(=O)[C@@H]1C[C@@H]2CN1C(=O)[C@H](C(C)C)N[C@@H](C(F)(F)F)CCCCCCc1cccc3c1CN(C3)C(=O)O2)C(=O)NS(=O)(=O)C1CC1	5.7 nM	470 nM						
C=C[C@@H]1C[C@]1(NC(=O)[C@@H]1C[C@@H]2CN1C(=O)[C@H](C1CCCCC1)N[C@H](C)CCCCCCc1cccc3c1CN(C3)C(=O)O2)C(=O)NS(=O)(=O)C1CC1	0.06 nM	2 nM	< 0.1 µM·h					
C=C[C@@H]1C[C@]1(NC(=O)[C@@H]1C[C@@H]2CN1C(=O)[C@H](C(C)C)NC(=O)OCCC/C=C/c1cccc3c1CN(C3)C(=O)O2)C(=O)NS(=O)(=O)C1CC1	0.04 nM	12 nM						
C=C[C@@H]1C[C@]1(NC(=O)[C@@H]1C[C@@H]2CN1C(=O)C(C(C)C)NC(C(F)(F)F)CCCCCCc1cccc3c1CN(C3)C(=O)O2)C(=O)NS(=O)(=O)C1CC1 (single isomer, unassigned)	1.1 nM	18 nM					320 nM	0.019
C=C[C@@H]1C[C@]1(NC(=O)[C@@H]1C[C@@H]2CN1C(=O)C(C(C)C)NCC(F)(F)CCCCCc1cccc3c1CN(C3)C(=O)O2)C(=O)NS(=O)(=O)C1CC1 (single isomer, unassigned)	0.35 nM	14 nM					100 nM	
